Calls of active or inactive are those of the source. No cut-off for these calls is given here.

Series [1] has as its system Oocyte. Put plainly: Potentiation of Wistar rat AMPA receptor expressed in Xenopus laevis oocytes assessed as 2-fold increase in amplitude of (S)-AMPA-induced current by two electrode voltage-clamp method. The format is cell-based. The method, boiled down:
(§1)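 Xenopus oocytes were injected with rat cortex poly(A+) mRNA (1 mg/mL) and kept 3–4 days at 18 °C in Barth's solution before voltage-clamp recording. (S)-AMPA alone was applied until two similar inward currents were obtained; their mean was set as 100%. Drug was bath-applied at successive increasing concentrations every 5 min 45 s, on 2–3 oocytes. EC2X and EC5X were interpolated as twofold and fivefold current increases; EC50 was taken at half-maximal potentiation.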
Background: Two-electrode voltage clamp holds a large cell at a set potential and records current.

The test system of series [2] is Oocyte. Put plainly: Potentiation of Wistar rat AMPA receptor expressed in Xenopus laevis oocytes assessed as 5-fold increase in amplitude of (S)-AMPA-induced current by two electrode voltage-clamp method. The format is cell-based. The method, boiled down:
as §1

For series [3], the system named is Oocyte. Description: Potentiation of Wistar rat AMPA receptor expressed in Xenopus laevis oocytes assessed as increase in amplitude of (S)-[…] current by two electrode voltage-clamp method relative to AMPA. The format is cell-based. Details: concentration or dose not given beside the values. The essentials:
as §1

Series [4] in a line: Lipophilicity, log P by shake flask method. Type of series: physicochemical. The note with it: octanol/water. The essentials:
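Partition coefficient was measured between 1-octanol and phosphate buffer, pH 7.40, by shake-flask, using 1×10^-4 M stock drug solutions in octanol or buffer. Drug concentration after partition was measured by UV spectrophotometry at maximum absorbance.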

The species entered for series [5] is Rattus norvegicus. Put plainly: Cognitive enhancing effect in Wistar rat after 1 hr by one-trial object recognition test. The format is functional, organism-based. The essentials:
(§2)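 Adult rats had three 3-min sessions 24 h apart. Two similar objects were presented in session 2. In the last session one object was replaced by a new one. Compound or vehicle was given i.p. 1 h before each session at 0.3, 1, 3 or 10 mg/kg. The read-out was the discrimination index (new − familiar exploration / total exploration) in the last session.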

In series [6] the test system is Rattus norvegicus. Put plainly: Cognitive enhancing effect in Wistar rat assessed as improvement in juvenile recognition behavior at 1 mg/kp, ip. The format is functional, organism-based. The essentials: (§3)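 Adult rats were housed individually for 2 days before testing. After 5-min habituation in the home cage, a 21-day juvenile was introduced for a 5-min session and investigation time T1 was recorded on video. Dosing was i.p. 1 min after that session. The same juvenile was reintroduced 120 min later for 5 min (T2). T2–T1 was analysed by one-way ANOVA; n = 8.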

In series [7] the test system is Rattus norvegicus. Put plainly: Cognitive enhancing effect in Wistar rat assessed as improvement in juvenile recognition behavior at 100 mg/kp, po. The format is functional, organism-based.
For series [8], the system named is Rattus norvegicus. Put plainly: Cognitive enhancing effect in Wistar rat assessed as improvement in juvenile recognition behavior at 0.3 mg/kp, ip. The format is functional, organism-based. The method, boiled down:
as §3

In series [9] the test system is Rattus norvegicus. Description: Cognitive enhancing effect in Wistar rat at 100 mg/kp, po after 1 hr by one-trial object recognition test. The format is functional, organism-based.
For series [10], the system named is Rattus norvegicus. Description: Cognitive enhancing effect in Wistar rat assessed as improvement in juvenile recognition behavior at 3 mg/kp, ip. The format is functional, organism-based. The essentials:
as §3

The test system of series [11] is Rattus norvegicus. Put plainly: Cognitive enhancing effect in Wistar rat at 10 mg/kp, ip after 1 hr by one-trial object recognition test. Type of series: functional, organism-based. The method, boiled down: as §2
The subject of series [12] is Rattus norvegicus. Put plainly: Toxicity in Wistar rat at 100 mg/kp, po. Type of series: organism-based. The note with it: in vivo.
Series [13] has as its system Rattus norvegicus. Description: Cognitive enhancing effect in Wistar rat at 3 mg/kp, ip after 1 hr by one-trial object recognition test. Type of series: functional, organism-based. The essentials: as §2

As for `CN1CNS(=O)(=O)c2cccnc21`, the EC in the series with Oocyte [1] amounted to 200 µM; in the series on Oocyte [2], 500 µM.

For `CC1Nc2ccc(Cl)cc2S(=O)(=O)N1` (stereo not drawn), the values for the EC in the series on Oocyte [1] and in the series on Oocyte [2] were 134 µM and 509 µM, respectively. Besides, the Activity with Oocyte [3] was greater than 700%.

`CN1CNS(=O)(=O)c2ncccc21`: the EC stood at 21 µM in the series on Oocyte [1] and 51 µM with Oocyte [2].

`CCN1CNS(=O)(=O)c2cc(C)cnc21`: the EC in the series with Oocyte [1] and in the series on Oocyte [2] was greater than 1000 µM each time.

For `Cc1cnc2c(c1)N(C)CNS2(=O)=O`, the EC is 146 µM in the series on Oocyte [1] and greater than 300 µM with Oocyte [2].

As a reminder, the logP is a log measure of how a compound divides between an organic and an aqueous phase. The compound `CCN1CNS(=O)(=O)c2ncccc21` came in with a logP in series [4] of 0.12.

For `O=S1(=O)N[C@H]2CCCN2c2ccccc21`, the EC in the series on Oocyte [1] turned out to be 24.6 µM; in the series with Oocyte [2], 78.2 µM. The Activity in the series on Oocyte [3] was found to be 1260%.

For the compound `CCN1CNS(=O)(=O)c2cc(Cl)cnc21`, the Activity entry in the series listed under Rattus norvegicus [5] is “Dose-dependent effect”; in the series with Rattus norvegicus [12], “Non-toxic”; in the series with Oocyte [3], 1090%. Moreover, the result in the series on Rattus norvegicus [6], in the series on Rattus norvegicus [8], in the series with Rattus norvegicus [10], with Rattus norvegicus [11] and in the series with Rattus norvegicus [13] was Active. For the same compound, the result with Rattus norvegicus [7] and with Rattus norvegicus [9] was inactive. For the same compound, the EC in the series on Oocyte [1] worked out at 20 µM; with Oocyte [2], 44 µM.

As to `CCN1CN(C)S(=O)(=O)c2ncc(C)cc21`, the EC in the series on Oocyte [1] was 86 µM; in the series with Oocyte [2], greater than 300 µM.

For the compound `CCN1CN(C)S(=O)(=O)c2ncccc21`, the results for the EC in the series with Oocyte [1] and with Oocyte [2] were 38 µM and 96 µM, respectively.

On to `CN1CNS(=O)(=O)c2cc(F)cnc21`, for which the EC in the series on Oocyte [1] is greater than 100 µM.

On to `CN1CNS(=O)(=O)c2cc(Cl)cnc21`, for which the EC in the series with Oocyte [1] is 21 µM; with Oocyte [2] it was 81 µM.

Regarding `NS(=O)(=O)c1cc2c(cc1Cl)NC(C1CC3C=CC1C3)NS2(=O)=O` (stereo not drawn), the results for the EC with Oocyte [1] and in the series with Oocyte [2] were 1.6 µM and 9.8 µM, respectively. In addition, the Activity in the series on Oocyte [3] came out at 844%.

In the case of `CCN1CNS(=O)(=O)c2cc(F)cnc21`, the EC came out at 123 µM in the series with Oocyte [1] and 300 µM with Oocyte [2]. In addition, the Activity with Oocyte [3] is greater than 422%.

Regarding `CCN1CNS(=O)(=O)c2cc(C)ccc21`, the EC with Oocyte [1] is 25 µM; in the series with Oocyte [2] it was 95 µM. In addition, the Activity with Oocyte [3] is greater than 1300%.

For `CCN1CN(C)S(=O)(=O)c2cc(Cl)cnc21`, the EC came to 110 µM in the series on Oocyte [1] and 335 µM with Oocyte [2].

With `CCN1CNS(=O)(=O)c2cc(Br)cnc21`, the figures for the EC in the series with Oocyte [1] and in the series on Oocyte [2] were 160 µM and greater than 300 µM, respectively.

Consider `CCN1CNS(=O)(=O)c2cc(Br)ccc21`, for which the EC in the series with Oocyte [1] came to 29 µM; in the series on Oocyte [2], 78 µM. For the same compound, in the series on Oocyte [3], the Activity is greater than 1100%.

`CCN1CNS(=O)(=O)c2ncc(C)cc21`: the values for the EC in the series with Oocyte [1] and in the series with Oocyte [2] were 116 µM and greater than 300 µM, respectively. The compound also showed a logP in series [4] of 0.41.

The record behind these values is ChEMBL document CHEMBL1140200, “Synthesis and pharmacological evaluation of a second generation of pyridothiadiazine 1,1-dioxides acting as AMPA potentiators” (Bioorg Med Chem, 2008).
